Experimental data taken from ChEMBL document CHEMBL1129574, “Synthesis, structure-activity relationships, and pharmacokinetic properties of dihydroorotate dehydrogenase inhibitors: 2-cyano-3-cyclopropyl-3-hydroxy-N-[3'-methyl-4'-(trifluoromethyl)phenyl ] propenamide and related compounds” (J Med Chem, 1996).
pIC50: −log10 of the molar value.

Experiments:
[1] = t1/2 in mouse plasma after oral dose (30/mg/Kg); format: ADME, organism-based
Procedure, shortened: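 Male CD-1 mice (25–32 g, n=5/time point) gavaged orally 30 mg/kg (10 mL/kg). Blood by exsanguination under ether at 0, 1, 3, 6, 24, 48, 72 h, pooled per time point, heparinized; plasma stored −20 °C. Drug quantified by reversed-phase HPLC (ODS, pH 7 phosphate/acetonitrile 65:35, UV 300 nm) with internal standard and spiked-plasma calibration.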

[2] = t1/2 in rat plasma after oral dose (10 mg/kg); format: ADME, organism-based
Procedure, shortened: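 Male Wistar CFHB rats (190–220 g, n=3/time point) given 10 mg/kg orally by gavage (10 mL/kg). Cardiac-puncture blood under ether at 0, 1, 3, 6, 24, 48, 72 h, individual heparinized samples; plasma kept at −20 °C. Levels by HPLC (ODS column, 0.1 M pH 7 phosphate 65%/acetonitrile 35%, UV 300 nm), internal standard, peak-area calibration from spiked blank plasma.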

[3] = target: Dihydroorotate dehydrogenase (quinone), mitochondrial (Mus musculus, UniProt O35435); experiment: Inhibitory concentration tested on enzyme dihydroorotate dehydrogenase in mouse
Chain of Dihydroorotate dehydrogenase (quinone), mitochondrial (Mus musculus, UniProt O35435) (O35435 whole entry): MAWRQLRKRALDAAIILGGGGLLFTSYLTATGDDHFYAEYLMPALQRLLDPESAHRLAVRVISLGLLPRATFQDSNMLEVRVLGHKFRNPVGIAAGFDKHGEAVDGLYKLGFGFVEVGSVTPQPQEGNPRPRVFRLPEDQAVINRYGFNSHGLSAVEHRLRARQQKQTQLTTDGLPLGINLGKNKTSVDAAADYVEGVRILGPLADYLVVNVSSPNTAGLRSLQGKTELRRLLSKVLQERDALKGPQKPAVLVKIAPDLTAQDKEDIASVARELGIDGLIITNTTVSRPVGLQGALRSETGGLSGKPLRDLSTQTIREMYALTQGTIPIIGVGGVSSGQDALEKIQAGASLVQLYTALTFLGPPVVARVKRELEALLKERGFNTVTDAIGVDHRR

[4] = target: Dihydroorotate dehydrogenase (quinone), mitochondrial (Rattus norvegicus, UniProt Q63707); experiment: Inhibitory concentration tested against enzyme dihydroorotate dehydrogenase in rat
Chain of Dihydroorotate dehydrogenase (quinone), mitochondrial (Rattus norvegicus, UniProt Q63707) (Q63707 whole entry): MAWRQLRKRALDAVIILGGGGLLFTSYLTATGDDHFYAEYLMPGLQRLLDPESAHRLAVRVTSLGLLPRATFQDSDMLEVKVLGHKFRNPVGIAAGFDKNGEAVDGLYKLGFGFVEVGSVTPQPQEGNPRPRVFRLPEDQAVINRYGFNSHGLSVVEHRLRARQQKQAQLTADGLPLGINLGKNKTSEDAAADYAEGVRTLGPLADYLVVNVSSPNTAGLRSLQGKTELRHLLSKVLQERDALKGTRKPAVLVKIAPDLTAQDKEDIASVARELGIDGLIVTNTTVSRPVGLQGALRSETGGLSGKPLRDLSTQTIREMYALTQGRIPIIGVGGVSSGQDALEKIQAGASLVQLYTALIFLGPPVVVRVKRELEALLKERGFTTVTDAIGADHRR

Mus musculus [5] = experiment: In vivo for its ability to inhibit delayed type hypersensitivity in mouse following 30 mg/kg administration.; format: functional
Procedure, shortened: (§1)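 Male CD-1 mice (25–30 g, n = 8-16) sensitized day 0 by s.c. 1 mg methylated BSA in saline/Freund's complete adjuvant; negative controls saline/FCA. Day 7 challenge: MBSA 0.1 mg into right hind footpad, saline in left. Oral dosing once daily days 4–6 plus twice on day 7 (1 h before, 6 h after challenge). Paw edema read 24 h post-challenge; Student's t-test.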

Rattus norvegicus [6] = experiment: In vivo for its ability to inhibit delayed type hypersensitivity in rat following 10 mg/kg administration.
Mus musculus [7] = experiment: In vivo ability to inhibit delayed type hypersensitivity in mouse at a concentration of 100 mg/kg; format: functional; procedure, shortened: as §1
Rattus norvegicus [8] = experiment: In vivo ability to inhibit delayed type hypersensitivity in rat at a concentration of 50 mg/kg; format: functional
Procedure, shortened: (§2)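 Male CFHB rats (160-180 g, n=7-12) sensitized day 0 by tail-base s.c. FCA (0.4 mg M. tuberculosis in liquid paraffin); controls got incomplete adjuvant. Day 7 challenge: soluble M. tuberculosis extract 0.4 mg into right hind footpad, saline in left. Oral dosing once daily days 4-6 and twice day 7 (1 h before, 6 h after). Edema read at 24 h; Student's t-test.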

Mus musculus [9] = experiment: Compound was tested in vivo for its ability to inhibit DTH(delayed type hypersensitivity ) in mouse at a concentration of 100 mg/kg; format: functional; procedure, shortened: as §1
Rattus norvegicus [10] = experiment: Compound was tested in vivo for its ability to inhibit DTH(delayed type hypersensitivity ) in rat at a concentration of 50 mg/kg; format: functional; procedure, shortened: as §2

Structure (SMILES)	half-life [1]	half-life [2]	pIC50 [3]	pIC50 [4]	inhibition in vivo at 30 mg/kg (Mus musculus [5])	inhibition in vivo at 10 mg/kg (Rattus norvegicus [6])	inhibition in vivo at 100 mg/kg (Mus musculus [7])	inhibition in vivo at 50 mg/kg (Rattus norvegicus [8])	inhibition in vivo at 100 mg/kg (Mus musculus [9])	inhibition in vivo at 50 mg/kg (Rattus norvegicus [10])
Cc1cc(NC(=O)/C(C#N)=C(\O)C2CC2)ccc1Cl	8 h	2 h	7.40	7.48	41%	42%				
N#C/C(C(=O)Nc1ccc(/C=C/c2ccc(Cl)cc2)cc1)=C(/O)C1CC1	43 h	> 30 h	4.90				69%	46%		
COC(=O)c1ccc(NC(=O)/C(C#N)=C(\O)C2CC2)cc1			5.95				34%	59%		
C/C=C/C(O)=C(\C#N)C(=O)Nc1ccc(C(F)(F)F)cc1			5.37	5.85					54%	16%
N#C/C(C(=O)Nc1ccc(-c2cccs2)cc1)=C(/O)C1CC1			5.60	6.20		34%				
N#C/C(C(=O)Nc1ccc(-c2ccccc2)cc1)=C(/O)C1CC1				5.83			33%	70%		
N#C/C(C(=O)Nc1ccc(Oc2ccccc2)cc1)=C(/O)C1CC1				6.54			9%	6%		
CS(=O)(=O)c1ccc(NC(=O)/C(C#N)=C(\O)C2CC2)cc1			4.82						36%	50%
Cc1oncc1C(=O)Nc1ccc(C(F)(F)F)cc1 [LEFLUNOMIDE]			7.52	8.05	84%	78%				
C[S+]([O-])c1ccc(NC(=O)/C(C#N)=C(\O)C2CC2)cc1 (centres undefined)			4.65	6.08					1%	71%
N#C/C(C(=O)Nc1ccc(C(=O)c2ccc(Cl)cc2)cc1)=C(/O)C1CC1			6.25	6.23	4%	-19%				
N#C/C(C(=O)Nc1ccc(Br)cn1)=C(/O)C1CC1	7 h	13 h		7.43	4%	66%				
N#C/C(C(=O)Nc1ccc(-c2ccco2)cc1)=C(/O)C1CC1			5.23				-13%	58%		
N#C/C(C(=O)Nc1ccc(Oc2ccc(Cl)cc2)cc1)=C(/O)C1CC1	21 h	39 h	6.08	5.82	63%	31%				
CN(C(=O)c1ccc(NC(=O)/C(C#N)=C(\O)C2CC2)cc1)c1ccc(Cl)cc1			5.65	4.72			-8%	22%		
N#C/C(C(=O)Nc1ccc(Cl)cn1)=C(/O)C1CC1			6.70	7.12			48%	64%		
C=C/C(O)=C(\C#N)C(=O)Nc1ccc(C(F)(F)F)cc1				7.64			7%			74%
N#C/C(C(=O)Nc1ccc(Cl)nc1)=C(/O)C1CC1			5.75		9%			71%		
N#C/C(C(=O)Nc1ccc(C#Cc2ccc(Cl)cc2)cc1)=C(/O)C1CC1	68 h	84 h	5.30		61%	61%				
N#C/C(C(=O)Nc1ccc(C(F)(F)F)cc1)=C(/O)C1CCC1			6.68	6.55			4%	1%		
Cc1cc(NC(=O)/C(C#N)=C(\O)C2CC2)ccc1Br	2 h	4 h	7.20	7.30			86%	66%		
Cc1ccc(NC(=O)/C(C#N)=C(\O)C2CC2)cc1Cl			6.55	7.10			43%	31%		
N#C/C(C(=O)Nc1ccc(-c2ncco2)cc1)=C(/O)C1CC1			4.70	5.37			17%	42%		
N#C/C(C(=O)Nc1ccncc1)=C(/O)C1CC1			5.05	4.93			22%	17%		
Cc1cc(NC(=O)/C(C#N)=C(\O)C2CC2)ccc1C#N	7 h	6 h	7.44	7.55	66%	50%				
N#C/C(C(=O)Nc1ccc(C=Cc2ccc(Cl)cc2)cc1)=C(/O)C1CC1			7.66				19%	52%		
Cc1cc(Cl)ccc1NC(=O)/C(C#N)=C(\O)C1CC1			5.43	5.90	54%	30%				
N#C/C(C(=O)Nc1ccc(-c2ccc(F)cc2)cc1)=C(/O)C1CC1			5.07	5.67	53%	79%				

More lines, main results first:

half-life [1]	half-life [2]	pIC50 [3]	pIC50 [4]	Structure (SMILES)	inhibition in vivo at 30 mg/kg (Mus musculus [5])	inhibition in vivo at 10 mg/kg (Rattus norvegicus [6])	inhibition in vivo at 100 mg/kg (Mus musculus [7])	inhibition in vivo at 50 mg/kg (Rattus norvegicus [8])	inhibition in vivo at 100 mg/kg (Mus musculus [9])	inhibition in vivo at 50 mg/kg (Rattus norvegicus [10])
		4.50	4.66	N#C/C(C(=O)Nc1ccc(N)cc1)=C(/O)C1CC1			32%	1%		
		< 4.00	< 4.00	N#C/C(C(=O)Nc1ccccc1C(F)(F)F)=C(/O)C1CC1					-10%	-4%
		< 4.00	5.10	N#C/C(C(=O)Nc1ccc(O)cc1)=C(/O)C1CC1			-11%	37%		
		5.43	6.73	COc1ccc(NC(=O)/C(C#N)=C(\O)C2CC2)cc1			9%	57%		
		5.43	5.83	N#C/C(C(=O)Nc1ccc(C(=O)O)cc1)=C(/O)C1CC1			-6%	39%		
		< 4.00	< 4.00	CN1CCCC1/C(O)=C(\C#N)C(=O)Nc1ccc(C(F)(F)F)cc1 (centres undefined)			10%	23%		
		5.10	4.35	N#C/C(C(=O)Nc1ccc(C(F)(F)F)cc1)=C(/O)C1CCCO1 (centres undefined)			29%	11%		
		4.93	4.75	N#C/C(C(=O)Nc1ccc(C(F)(F)F)cc1)=C(/O)C1CCOC1 (centres undefined)			29%	14%		
		< 4.00	< 4.00	N#C/C(C(=O)Nc1ccc(C(F)(F)F)cc1)=C(/O)C1CCCN1 (centres undefined)			-4%	-16%		
		< 4.00	4.85	N#C/C(C(=O)Nc1ccc(C(N)=O)cc1)=C(/O)C1CC1			-18%	20%		
8 h	4 h	7.26	7.85	Cc1cc(NC(=O)/C(C#N)=C(\O)C2CC2)ccc1C(F)(F)F	81%	59%				
4 h	6 h	5.42	7.17	CC(=O)c1ccc(NC(=O)/C(C#N)=C(\O)C2CC2)cc1		59%	32%			
6 h	6 h	7.15	7.40	CCc1cc(NC(=O)/C(C#N)=C(\O)C2CC2)ccc1C(F)(F)F	61%	74%				
		4.55	4.50	N#C/C(C(=O)Nc1ccc(C(F)(F)F)cc1)=C(/O)C1CCCC1			58%	19%		
28 h	8 h	7.33	7.68	N#C/C(C(=O)Nc1ccc(C(F)(F)F)cc1)=C(/O)C1CC1	85%	53%				
		5.82	5.45	N#C/C(C(=O)Nc1ccc(Oc2ccc(C(F)(F)F)cc2)cc1)=C(/O)C1CC1	-17%	39%				
		4.30	5.52	N#C/C(C(=O)Nc1ccc(-c2nc(C(F)(F)F)cs2)cc1)=C(/O)C1CC1		30%				
